Experimental data taken from ChEMBL document CHEMBL2439981, “Design, synthesis, and biological evaluation of bone-targeted proteasome inhibitors for multiple myeloma” (Bioorg Med Chem Lett, 2013).

What was measured:
Format in all cases: functional, cell-based
RPMI-8226 = assay: Cytotoxicity against human RPMI8226 cells after 48 to 72 hrs by SRB assay
How it was run: (§1)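 Cells seeded in triplicate at 3,000 per well in RPMI with 10% fetal bovine serum; drugs added after 24 h at six or more concentrations (1–18 nM in the dose-response figure). Exposure 72 h per methods and figure legend, 48 h per table footnote. Sulforhodamine B colorimetric read-out. IC50 from growth-inhibition curve, mean ±SD of at least 3 independent experiments.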

[1] = (§2) Cytotoxicity against mouse 5TGM1 cells after 48 to 72 hrs by SRB assay; how it was run: as §1
5TGM1 = assay: as §2; how it was run: as §1

Compound | IC50 (RPMI-8226) [nM] | inhibition (RPMI-8226) | IC50 [1] [nM] | inhibition (5TGM1)
CC(C)C[C@H](NC(=O)[C@H](CC(C)C)NC(=O)[C@H](CC(C)C)NC(=O)OCc1ccccc1)B(O)O | 13.8 | Dose-dependent effect | 9.18 | Dose-dependent effect
CC(C)C[C@H](NC(=O)[C@H](Cc1ccccc1)NC(=O)c1cnccn1)B(O)O [BORTEZOMIB] | 9.5 | Dose-dependent effect | 6.78 | Dose-dependent effect
CC(C)C[C@H](NC(=O)[C@H](CC(C)C)NC(=O)[C@H](CC(C)C)NC(=O)OCc1ccc(C(=O)NCCCC(O)(P(=O)(O)O)P(=O)(O)O)cc1)B(O)O | 12.5 | Dose-dependent effect | 4.89 | Dose-dependent effect
CC(C)C[C@H](NC(=O)[C@H](Cc1ccc(OCCCC(=O)NCCCC(O)(P(=O)(O)O)P(=O)(O)O)cc1)NC(=O)c1cnccn1)B(O)O | 11.5 | Dose-dependent effect | 9.39 | Dose-dependent effect
CC(C)C[C@H](NC(=O)[C@H](Cc1ccccc1)NC(=O)c1cnc(C(=O)NCCCC(O)(P(=O)(O)O)P(=O)(O)O)cn1)B(O)O | 10.2 | Dose-dependent effect | 7.59 | Dose-dependent effect
